PfM18AAP inh: PfM18AAP inhibitors, malaria aminopeptidase, primary screen, biochemical, QFRET, recombinant enzyme; M18 aspartyl aminopeptidase (Plasmodium falciparum 3D7); H-Glu-NHMec fluorogenic cleavage; inhibition, % at 7.35 µM; 290,000 tested, 1.2% active; AID 1822, 2009;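 active means inhibition above the campaign mean inhibition over all tested compounds plus 3 SD, cut at about 28% in these data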;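 further: 0% = plate median of test compound wells and 100% = 2 mM ZnCl2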
HKDC1 inhibitor: HKDC1 hexokinase inhibitors, primary screen, biochemical, fluorescence, uHTS | Q2TB90 | recombinant HKDC1, G6PDH/diaphorase resazurin coupled fluorescence | inhibition, % at 20 µM | 340,000 tested, 0.16% active | AID 493160, 2011;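 active means inhibition above about 35% when tested at 20 µM, limit read from the data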;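 further: plate controls were DMSO wells with enzyme for no effect and DMSO wells lacking enzyme for full effect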
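Assay system: recombinant HKDC1 hexokinase; detection: coupled resazurin fluorescence, excitation 525 nm, emission 613 nm; benchmarks: DMSO-plus-enzyme-mix negative control, buffer-substituted positive control; compound dosing: single 20 µM dose; schedule: 90 min at room temperature in dark; also added: glucose plus 1 mM ATP as hexokinase substrates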
PfGluPho inh: PfG6PD enzyme inhibitors, primary screen, biochemical, fluorescence intensity, uHTS. PfGluPho enzyme, NADPH resazurin-diaphorase fluorescence. inhibition, % at 20 µM. 350,000 tested, 0.78% active. AID 504690, 2011;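 active means inhibition reaching at least a set limit at 20 µM in the primary screen, cut at about 59% in these data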;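 further: 0% = DMSO wells with substrate and 100% = DMSO wells lacking glucose-6-phosphate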
Neddyl block: inhibitors of cullin neddylation, primary screen, biochemical, TR-FRET, uHTS, NAE and Ubc12; 360,000 tested, 0.58% active; inhibition, % at 25 µM; in the data active means inhibition above about 36%
Target sequence (P61081 whole entry, looked up): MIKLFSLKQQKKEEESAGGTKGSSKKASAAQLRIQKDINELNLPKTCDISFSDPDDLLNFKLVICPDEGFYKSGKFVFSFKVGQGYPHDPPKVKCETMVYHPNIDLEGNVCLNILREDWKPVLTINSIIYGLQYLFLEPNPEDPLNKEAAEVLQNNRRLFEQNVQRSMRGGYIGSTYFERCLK
Target sequence (Q13564 whole entry, looked up): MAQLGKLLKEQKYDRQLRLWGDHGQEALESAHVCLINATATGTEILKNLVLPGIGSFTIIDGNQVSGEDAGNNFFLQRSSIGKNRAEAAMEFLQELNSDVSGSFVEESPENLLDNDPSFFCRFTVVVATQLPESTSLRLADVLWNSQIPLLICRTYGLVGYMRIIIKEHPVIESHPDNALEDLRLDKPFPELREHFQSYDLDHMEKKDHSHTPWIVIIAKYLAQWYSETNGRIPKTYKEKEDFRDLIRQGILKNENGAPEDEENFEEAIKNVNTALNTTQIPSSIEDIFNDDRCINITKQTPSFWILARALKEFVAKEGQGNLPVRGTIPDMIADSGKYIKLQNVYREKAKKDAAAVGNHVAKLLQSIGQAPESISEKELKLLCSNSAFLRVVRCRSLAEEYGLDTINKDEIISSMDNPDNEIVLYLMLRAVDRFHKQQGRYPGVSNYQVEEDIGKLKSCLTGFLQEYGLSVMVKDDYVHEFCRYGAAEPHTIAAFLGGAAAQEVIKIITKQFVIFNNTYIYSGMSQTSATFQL
HKDC1 act conf: HKDC1 hexokinase activators, confirmation, biochemical, single concentration | inhibition, % at 20 µM | 740 tested, 14% active | recombinant HKDC1, G6PDH/diaphorase resazurin fluorescence; stronger effect = lower value | AID 504708, 2011 | shares compounds with HKDC1 inhibitor;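 active means inhibition at or below a set negative limit, negative inhibition meaning the enzyme was activated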
PfGluPho conf: PfG6PD inhibitors, hit retest, confirmation, biochemical, fluorescence intensity, single concentration; shares compounds with PfGluPho inh; recombinant PfGluPho, NADPH-diaphorase-resazurin fluorescence; inhibition, % at 20 µM; 2,400 tested, 34% active; AID 504753, 2011;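 active means inhibition of at least 50% at 20 µM in any single replicate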;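 further: 0% = DMSO with substrate and 100% = DMSO lacking glucose-6-phosphate substrate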
* marks the source's active call; other numbers are inactive results. Sampled rows, rich in hits. Any-hit rate of the full collection: about 2.2%.

Screening COc1ccc2c3c1OC1C(O)C=CC4C(C2)[N+](C)(C)CCC341 (stereo not given) returned PfM18AAP inh 1, HKDC1 inhibitor 1, PfGluPho inh 29 and Neddyl block 0.
For COc1cc(O)cc2c1cc([N+](=O)[O-])c1c(C(=O)O)cc3c(c12)OCO3 the results were HKDC1 inhibitor 36*, PfGluPho inh 42, Neddyl block 1 and HKDC1 act conf 33.
For COc1ccc(-n2nc(C(=O)NCC(=O)N3CCC4(CC3)OCCO4)c3ccccc3c2=O)cc1Cl the results were PfM18AAP inh 6, HKDC1 inhibitor -1, PfGluPho inh 14 and Neddyl block 5.
CCN1C(=O)NC(=O)/C(=C/c2cc(C)n(-c3sc(C)c(C)c3C#N)c2C)C1=O was read as PfM18AAP inh 22, HKDC1 inhibitor 7, PfGluPho inh 11 and Neddyl block 2.
For CC1CCC(C)(NS(=O)(=O)OCC(Cl)(Cl)Cl)CC1 (stereo not given) the results were PfM18AAP inh 3, HKDC1 inhibitor 38*, PfGluPho inh 3, Neddyl block -14 and HKDC1 act conf -30.
For CCOC(=O)c1c(-n2c(C)cc(C=C3C(=O)NC(=S)NC3=O)c2C)sc2c1CCCC2 the results were PfM18AAP inh 0, HKDC1 inhibitor 59*, PfGluPho inh -39, Neddyl block -10 and HKDC1 act conf 61.
O=c1nc(/C=C/c2ccc(Cl)cc2Cl)cc(C(F)(F)F)[nH]1 was read as PfM18AAP inh 6, HKDC1 inhibitor 35*, PfGluPho inh -6, Neddyl block 0 and HKDC1 act conf 6.
For Cc1ccccc1N1C(=O)NC(=O)/C(=C\c2ccc3c(c2)CCCN3Cc2ccccc2)C1=O the results were PfM18AAP inh 4, HKDC1 inhibitor 35*, PfGluPho inh 16, Neddyl block -7 and HKDC1 act conf 13.
`COc1ccc(C(CNC(=O)CCc2ccsc2)N(C)C)cc1` (stereo not given) gave PfM18AAP inh 2, HKDC1 inhibitor -4, PfGluPho inh -5 and Neddyl block -9.
Screening COc1cccc(-n2c(/C=C/c3ccc(O)c(O)c3)nc3ccccc3c2=O)c1 returned PfM18AAP inh 57*, HKDC1 inhibitor -8, PfGluPho inh 64*, Neddyl block 25 and PfGluPho conf 6.
Screening CCN(CC)CCNC(=O)c1c(O)c2ccccc2n(Cc2ccccc2)c1=O returned PfM18AAP inh -4, HKDC1 inhibitor -4, PfGluPho inh 9 and Neddyl block 7.
For Cc1ccc(N2C(=O)NC(=O)/C(=C\c3cc(C)n(-c4sc5c(c4C#N)CCCC5)c3C)C2=O)cc1 the results were PfM18AAP inh 6, HKDC1 inhibitor 66*, PfGluPho inh 22, Neddyl block -23 and HKDC1 act conf 77.
For COc1cc2c(cc1OC)-c1c(OC)c(OC)cc3c1C(C2)N(C)CC3 (stereo not given) the results were PfM18AAP inh 18, HKDC1 inhibitor 21, PfGluPho inh 68*, Neddyl block -33 and PfGluPho conf 41.
For O=C(NC1CCCCC1)N1C[C@H]2C[C@@H](C1)c1cccc(=O)n1C2 the results were PfM18AAP inh -1, HKDC1 inhibitor -1, PfGluPho inh -12 and Neddyl block 8.
For CCN(CC)CCCNC(=O)c1c(O)c2ccccc2n(Cc2ccccc2)c1=O the results were PfM18AAP inh 2, HKDC1 inhibitor 83*, PfGluPho inh 40, Neddyl block 5 and HKDC1 act conf -37*.
For COc1ccc(-n2c(/C=C/c3ccc(O)c(OC)c3)nc3ccccc3c2=O)cc1 the results were PfM18AAP inh -13, HKDC1 inhibitor 4, PfGluPho inh 20 and Neddyl block 10.
COC(=O)C1=C(c2c(C)noc2C)C[C@@H]2CC[C@H]1N2C(=O)NCCNC(C)=O was read as HKDC1 inhibitor 1, PfGluPho inh -18 and Neddyl block -7.

Compound activity: PubChem BioAssay, several laboratories
